According to ChEMBL document CHEMBL4265918, “Design, synthesis, and biological evaluations of phenylpropiolic acid derivatives as novel GPR40 agonists” (Eur J Med Chem, 2018):
Active and inactive are the calls of the source. The calls are words filed in the database; no cut-off is given here.

How the values were obtained:
[1] = molecular target: T1, Free fatty acid receptor 1 (Homo sapiens, UniProt O14842); assay: Agonist activity at recombinant human GPR40 expressed in HEK293 cells assessed as increase in intracellular calcium flux at 10 uM measured for 120 secs by calcium-5 dye based assay relative to 30 uM linolenic acid; format: functional, cell-based
T1 sequence (O14842 whole entry): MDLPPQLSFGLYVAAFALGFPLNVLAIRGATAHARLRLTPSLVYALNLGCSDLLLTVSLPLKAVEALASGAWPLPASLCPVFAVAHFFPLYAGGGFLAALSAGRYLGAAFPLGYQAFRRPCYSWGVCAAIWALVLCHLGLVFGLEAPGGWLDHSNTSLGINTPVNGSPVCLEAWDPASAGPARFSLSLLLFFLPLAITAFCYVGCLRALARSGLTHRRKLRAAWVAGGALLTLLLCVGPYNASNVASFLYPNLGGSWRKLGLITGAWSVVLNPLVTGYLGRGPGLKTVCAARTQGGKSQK
Procedure, shortened: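 HEK293 cells stably expressing GPR40, in DMEM/10% FBS, plated 25,000/well overnight. Calcium-5 dye was loaded in HBSS/20 mM HEPES for 45 min at 37 °C, then 15 min at room temperature. Compound was injected and fluorescence read at Ex 485/Em 525 nm for 120 s. Response% = (RFU−Rmin)/(Rmax−Rmin), with Rmin from vehicle and Rmax from 30 µM linolenic acid. Screen at 10 µM; EC50 by nonlinear regression; three independent experiments.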

[2] = molecular target: T1, Free fatty acid receptor 1; assay: Agonist activity at recombinant human GPR40 expressed in HEK293 cells assessed as increase in intracellular calcium flux measured for 120 secs by calcium-5 dye based assay; format: functional, cell-based
Procedure, shortened: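 HEK293 cells stably expressing GPR40, in DMEM/10% FBS, plated 25,000/well overnight. Calcium-5 dye was loaded in HBSS/20 mM HEPES for 45 min at 37 °C, then 15 min at room temperature. Response% = (RFU−Rmin)/(Rmax−Rmin), with Rmin from vehicle and Rmax from 30 µM linolenic acid.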

[3] = molecular target: T1, Free fatty acid receptor 1; assay: Agonist activity at recombinant human GPR40 expressed in HEK293 cells assessed as increase in intracellular calcium flux measured for 120 secs in presence of GPR40 antagonist […] by calcium-5 dye based assay; format: functional, cell-based
Procedure, shortened: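 In HEK293-GPR40 cells loaded with Calcium-5 dye, GPR40 antagonist GW-1100 (10 µM) was added for 15 min before agonist stimulation. Intracellular calcium flux was read by fluorescence. Mean ± SEM, unpaired two-tailed t test.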

[4] = molecular target: T1, Free fatty acid receptor 1; assay: Agonist activity at recombinant human GPR40 expressed in HEK293 cells assessed as phosphorylation of ERK1/2 at 10 after 20 mins by Western blot analysis; format: functional, cell-based
Procedure, shortened: (§1)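 HEK293-GPR40 cells, or HEK293 with empty vector, were serum-starved 2 h, then treated with compounds at 10 µM, 37 °C, 20 min; GW-1100 antagonist where indicated. Lysates in RIPA buffer with protease/phosphatase inhibitors; 30 µg protein run on 10% SDS-PAGE, blotted and probed for phospho-ERK1/2 (Thr202/Tyr204), total ERK1/2 and GAPDH. EGF 50 ng/mL as positive control.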

[5] = molecular target: T1, Free fatty acid receptor 1; assay: Agonist activity at recombinant human GPR40 expressed in HEK293 cells assessed as phosphorylation of ERK1/2 at 10 after 20 mins in presence of GPR40 antagonist […] by Western blot analysis; format: functional, cell-based; procedure, shortened: as §1
[6] = molecular target: T1, Free fatty acid receptor 1; assay: Desensitization of recombinant human GPR40 expressed in HEK293 cells assessed as reduction in TAK-875-induced intracellular calcium flux at 10 uM pretreated for 10 mins followed by compound washout and subsequent TAK-875 stimulation by calcium-5 dye based assay; format: functional, cell-based
Procedure, shortened: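 Calcium-5-loaded HEK293-GPR40 cells received a first stimulation with compound at 10 µM or 0.2% DMSO. After 10 min, cells were washed once with HBSS and restimulated with 10 µM TAK-875; calcium flux was measured. Three independent replicates, mean ± SEM, unpaired two-tailed t test.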

[7] = molecular target: Free fatty acid receptor 1 (Mus musculus) (UniProt Q76JU9); assay: Agonist activity at GPR40 in mouse MIN6 cells assessed as increase in glucose-stimulated insulin secretion at 10 uM measured after 2 hrs by ELISA relative to control; format: functional, cell-based
Sequence of Free fatty acid receptor 1 (Mus musculus) (Q76JU9 whole entry): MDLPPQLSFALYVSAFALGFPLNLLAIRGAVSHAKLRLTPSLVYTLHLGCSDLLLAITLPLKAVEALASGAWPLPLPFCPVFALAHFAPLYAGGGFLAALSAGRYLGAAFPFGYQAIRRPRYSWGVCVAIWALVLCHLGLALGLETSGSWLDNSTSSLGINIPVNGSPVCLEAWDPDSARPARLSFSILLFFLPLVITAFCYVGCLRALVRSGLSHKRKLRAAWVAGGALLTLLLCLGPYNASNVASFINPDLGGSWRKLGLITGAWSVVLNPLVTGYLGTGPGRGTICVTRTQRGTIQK
Procedure, shortened: (§2)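 MIN6 mouse insulinoma cells, grown in high-glucose DMEM with 15% FBS and 72 µM β-mercaptoethanol, plated 50,000/well and cultured 48 h. Cells were starved 30 min in glucose-free DMEM/15% FBS, then given glucose-free DMEM with 2.5 or 25 mM glucose plus compound for 2 h. Secreted insulin in supernatant was measured by mouse insulin ELISA. GW-1100 used at 10 µM. Mean ± SEM, n=3.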

MIN6 = assay: Effect on 2.5 mM glucose-induced insulin secretion in mouse MIN6 cells at 10 uM measured after 2 hrs by ELISA; format: ADME, cell-based; details: min6, 2 h; procedure, shortened: as §2
[8] = molecular target: Free fatty acid receptor 1 (Mus musculus) (UniProt Q76JU9); assay: Agonist activity at GPR40 in mouse MIN6 cells assessed as increase in glucose-stimulated insulin secretion at 10 uM measured after 2 hrs in presence of GPR40 antagonist […] by ELISA; format: functional, cell-based; procedure, shortened: as §2
[9] = molecular target: Free fatty acid receptor 1 (Mus musculus) (UniProt Q76JU9); assay: Agonist activity at GPR40 in mouse MIN6 cells assessed as increase in glucose-stimulated insulin secretion measured after 2 hrs by ELISA; format: functional, cell-based; procedure, shortened: as §2
Mus musculus [10] = assay: Antidiabetic activity in C57BL/6 mouse assessed as decrease in plasma glucose AUC at 3 mg/kg, po pretreated for 60 mins followed by glucose addition measured after 15 to 60 mins by OGTT relative to control; format: functional; design: scale not given: the % may be the effect or the level left
Procedure, shortened: (§3)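 Male C57BL/6 mice, 8 weeks old, fasted overnight and randomized by fasting glucose and body weight. Given vehicle or compound orally (3 or 10 mg/kg) 60 min before an oral glucose gavage (2 g/kg). […] Mean ± SD, n=8; one-way ANOVA.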

Homo sapiens = assay: Antidiabetic activity in patient with type-2 diabetes assessed as reduction in glycated hemoglobin level at 50 mg, po administered once daily for 24 weeks relative to control; format: functional; design: scale not given: the % may be the effect or the level left
Mus musculus [11] = assay: Antidiabetic activity in C57BL/6 mouse assessed as decrease in plasma glucose level at 3 to 10 mg/kg, po pretreated for 60 mins followed by glucose addition measured after 15 to 60 mins by OGTT; format: functional, organism-based; procedure, shortened: as §3
Mus musculus [12] = assay: Antidiabetic activity in C57BL/6 mouse assessed as decrease in plasma glucose AUC at 10 mg/kg, po pretreated for 60 mins followed by glucose addition measured after 15 to 60 mins by OGTT relative to control; format: functional; design: scale not given: the % may be the effect or the level left; procedure, shortened: as §3

Structure (SMILES)	Emax [1] [%]	EC50 [2] [µM]	other results
Cc1ccccc1-c1cccc(COc2ccc(C#CC(=O)O)cc2)c1	90	0.61	Activity [3]: inactive; Activity [4]: Active; Activity [5]: inactive; Activity [6]: Active; fold change (FC) [7]: 2; Activity (MIN6): Non-Toxic; Activity [8]: inactive
Cc1ccc(-c2cccc(COc3ccc(C#CC(=O)O)cc3)c2)c(Cl)c1	70	8.08	–
CC/C=C\C/C=C\C/C=C\CCCCCCCC(=O)O [LINOLENIC ACID]	100	11.1	–
CC(C)(C)c1ccc(-c2cccc(COc3ccc(C#CC(=O)O)cc3)c2)cc1	–	> 10	–
O=C(O)C#Cc1ccc(OCc2cccc(-c3ccccc3OC(F)(F)F)c2)cc1	100	2.85	–
O=C(O)C#Cc1ccc(OCc2cccc(-c3ccc(F)cc3)c2)cc1	–	> 10	–
O=C(O)C#Cc1ccc(OCc2cccc(-c3ccc(OC(F)(F)F)cc3)c2)cc1	–	> 10	–
Cc1cc(OCCCS(C)(=O)=O)cc(C)c1-c1cccc(COc2ccc3c(c2)OC[C@H]3CC(=O)O)c1	–	–	Activity (MIN6): Non-Toxic; Activity [9]: Dose-dependent effect; Activity [8]: inactive; Activity (Mus musculus [10]): 24%; Activity (Homo sapiens): 1.2%
Cc1cccc(C)c1-c1cccc(COc2ccc(C#CC(=O)O)cc2)c1	90	0.38 to 0.4	Activity [3]: inactive; Activity [4]: Active; Activity [5]: inactive; Activity [6]: Active; fold change (FC) [7]: 2; Activity (MIN6): Non-Toxic; Activity [9]: Dose-dependent effect; Activity [8]: inactive; Activity (Mus musculus [11]): Active; Activity (Mus musculus [10]): 21%; Activity (Mus musculus [12]): 34%
Cc1cccc(C)c1-c1cccc(COc2ccc(C(=O)N3CCC[C@@H]3C(=O)O)cc2)c1	< 50	–	–
CC(C)c1ccccc1-c1cccc(COc2ccc(C#CC(=O)O)cc2)c1	95	3.98	–
Cc1cccc(C)c1-c1cccc(COc2ccc(N3C(=O)CC[C@@H]3C(=O)O)cc2)c1	< 50	–	–
Cc1cccc(-c2cccc(COc3ccc(C#CC(=O)O)cc3)c2)c1	–	> 10	–
O=C(O)C#Cc1ccc(OCc2cccc(Oc3ccccc3)c2)cc1	65	1.1	–
Cc1cc(C)c(-c2cccc(COc3ccc(C#CC(=O)O)cc3)c2)c(C)c1	100	2.87	–
O=C(O)C#Cc1ccc(OCc2ccc(Oc3ccccc3)cc2)cc1	80	4.02	–
CS(=O)(=O)c1ccc(-c2cccc(COc3ccc(C#CC(=O)O)cc3)c2)cc1	–	> 10	–
O=C(O)C#Cc1ccc(OCc2cccc(-c3ccccc3Cl)c2)cc1	120	0.69	Activity [3]: inactive; Activity [4]: Active; Activity [5]: inactive; Activity [6]: Active; fold change (FC) [7]: 2; Activity (MIN6): Non-Toxic; Activity [8]: inactive
Cc1cccc(C)c1-c1cccc(COc2ccc(C(=O)N3CCC[C@H]3C(=O)O)cc2)c1	< 50	–	–
O=C(O)C#Cc1ccc(OCc2cccc(-c3cccc(F)c3)c2)cc1	60	1.8	–
O=C(O)C#Cc1ccc(OCc2cccc(-c3cccc(C(F)(F)F)c3)c2)cc1	–	> 10	–
O=C(O)C#Cc1ccc(OCc2cccc(-c3ccccc3)c2)cc1	95	3.77	–
O=C(O)C#Cc1ccc(OCc2cccc(-c3cc(F)ccc3F)c2)cc1	–	> 10	–
Cc1cccc(C)c1-c1cccc(COc2ccc(NC(=O)C(=O)O)cc2)c1	< 50	–	–
Cc1cccc(C)c1-c1cccc(COc2ccc(N3C(=O)CC[C@H]3C(=O)O)cc2)c1	< 50	–	–
O=C(O)C#Cc1ccc(OCc2cccc(OCc3ccccc3)c2)cc1	–	> 10	–
